# Measurements: ChEMBL document CHEMBL4402600, “Discovery of a Dual Tubulin Polymerization and Cell Division Cycle 20 Homologue Inhibitor via Structural Modification on Apcin” (J Med Chem, 2020)
# Active and inactive are the calls of the source. No cut-off for these calls is given here.
# Key:
# [1] = test system: HeLa; assay: Cytotoxicity in human HeLa cells assessed as reduction in cell viability incubated for 48 hrs by MTT assay; assay type: functional, cell-based
# In short: (§1)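 Cells grown at 37°C, 5% CO₂ (HepG2, OVCAR-3, Caov-3 in DMEM + 10% FBS; A549, HeLa, A375, MCF-7 in RPMI 1640 + 10% FBS). Seeded at 4-5×10³/well in triplicate, adhered overnight, exposed to 0.03–300 μM (DMSO <0.1%) for 48 h. MTT added for 4 h, formazan dissolved in DMSO, absorbance read. IC50 from dose–response curves, mean ± SD of at least three independent experiments.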
# [2] = test system: A-375; assay: Cytotoxicity in human A375 cells assessed as reduction in cell viability incubated for 48 hrs by MTT assay; assay type: functional, cell-based; conditions: A-375, 48 h; in short: as §1
# [3] = test system: HepG2; assay: Induction of apoptosis in human HepG2 cells assessed as late apoptotic cells level at 100 uM incubated for 24 hrs by Annexin V-FITC/PI staining based flow cytometry (reference value: 5.12%); assay type: functional
# [4] = test system: HepG2; assay: Cytotoxicity in human HepG2 cells assessed as reduction in cell viability incubated for 48 hrs by MTT assay; assay type: functional, cell-based; conditions: HepG2, 48 h; in short: as §1
# [5] = target: T1, Cell division cycle protein 20 homolog (Homo sapiens, UniProt Q12834); assay: Binding affinity to CDC20 (unknown origin) by SPR analysis
# T1 sequence (Q12834 whole entry): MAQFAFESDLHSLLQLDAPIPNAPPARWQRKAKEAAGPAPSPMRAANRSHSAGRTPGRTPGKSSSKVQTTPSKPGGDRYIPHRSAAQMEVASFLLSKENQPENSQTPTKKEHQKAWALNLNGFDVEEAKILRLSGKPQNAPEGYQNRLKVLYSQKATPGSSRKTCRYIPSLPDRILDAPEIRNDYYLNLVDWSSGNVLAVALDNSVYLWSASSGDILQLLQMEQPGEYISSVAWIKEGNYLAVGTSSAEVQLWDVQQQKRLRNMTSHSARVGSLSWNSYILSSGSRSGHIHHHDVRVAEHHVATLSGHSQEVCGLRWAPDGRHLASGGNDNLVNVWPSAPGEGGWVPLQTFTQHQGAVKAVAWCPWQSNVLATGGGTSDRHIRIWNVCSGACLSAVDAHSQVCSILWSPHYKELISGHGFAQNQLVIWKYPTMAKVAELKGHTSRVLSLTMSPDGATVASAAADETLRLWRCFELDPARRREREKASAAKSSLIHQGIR
# In short: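 Recombinant human Cdc20 (>95% pure) coupled by EDC/NHS to an acid-coupling chip; PBS pH 7.4 running buffer. Compounds injected as a gradient dilution series starting at 200 μM, 120-140 s association, 160 s dissociation. Steady-state values plotted against concentration; K_D from a one-to-one / single-site model.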
# [6] = test system: HepG2; assay: Induction of apoptosis in human HepG2 cells assessed as increase in cleaved PARP level at 3 to 30 uM incubated for 48 hrs by Western blot analysis; assay type: functional, cell-based
# In short: (§2)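 HepG2 cells treated 48 h. Lysates in RIPA buffer with protease/phosphatase inhibitors; 25 μg protein run on SDS-PAGE, transferred to PVDF, blocked in 5% milk/TBST, primary antibodies overnight at 4°C (caspase-3, cleaved caspase-3, cleaved PARP), HRP secondary 1 h at room temperature, ECL detection; densitometry quantified.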
# [7] = test system: HepG2; assay: Induction of apoptosis in human HepG2 cells assessed as necrotic cells level at 100 uM incubated for 24 hrs by Annexin V-FITC/PI staining based flow cytometry (reference value: 1.48%); assay type: functional
# [8] = test system: HepG2; assay: Inhibition of mitotic exit in human HepG2 cells assessed as increase in nuclear phosphohistone H3 levels at 30 uM incubated for 48 hrs by immunofluorescence assay relative to control; assay type: functional; parameters: scale not given: the % may be the effect or the level left
# In short: (§3)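 HepG2 seeded at 4×10³/well, overnight adhesion, treated 48 h. Fixed 15 min in 4% formaldehyde, permeabilized with Triton X-100, BSA-blocked, anti-phospho-histone H3 (Ser10) at 4°C overnight, fluorescent anti-rabbit secondary, DAPI counterstain. Fluorescence read relative to DMSO control; PHH3-positive cells counted in random fields as % of total. At least two experiments.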
# [9] = test system: HepG2; assay: Induction of apoptosis in human HepG2 cells assessed as early apoptotic cells level at 100 uM incubated for 24 hrs by Annexin V-FITC/PI staining based flow cytometry (reference value: 4.02%); assay type: functional
# [10] = test system: A549; assay: Cytotoxicity in human A549 cells assessed as reduction in cell viability incubated for 48 hrs by MTT assay; assay type: functional, cell-based; conditions: A549, 48 h; in short: as §1
# [11] = target: T1, Cell division cycle protein 20 homolog; assay: Inhibition of CDC20 in human HepG2 cells assessed as decrease in cyclin B degradation at 30 uM incubated for 48 hrs by Western blot Analysis; assay type: cell-based
# In short: (§4)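 HepG2 lysates in RIPA buffer with protease/phosphatase inhibitors; 25 μg protein by SDS-PAGE/PVDF, blocked in 5% milk/TBST, primary antibodies overnight at 4°C (Cyclin A2, Cyclin B1, Bim, Aurora A, Skp2), HRP secondary 1 h at room temperature, ECL; bands quantified by densitometry.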
# [12] = target: T1, Cell division cycle protein 20 homolog; assay: Inhibition of CDC20 in human HepG2 cells assessed as increase in stability of Bim protein at 30 uM measured after 2 to 8 hrs by Western blot Analysis; assay type: cell-based
# In short: (§5)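 Time course in HepG2: cyclin B1, Aurora A, Bim and cleaved PARP examined by Western blot at 1, 2, 4, 8 and 12 h after adding 30 μM compound; lysis in RIPA with inhibitors, 25 μg protein per lane, ECL detection.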
# [13] = test system: HepG2; assay: Inhibition of mitotic exit in human HepG2 cells assessed as increase in nuclear phosphohistone H3 levels incubated for 48 hrs by immunofluorescence assay; assay type: functional, cell-based; in short: as §3
# [14] = target: Fizzy-related protein homolog (Homo sapiens) (UniProt Q9UM11); assay: Inhibition of CDH1 in human HepG2 cells assessed as effect on Skp2 protein expression at 30 uM incubated for 48 hrs by Western blot Analysis; assay type: cell-based; in short: as §4
# Chain of Fizzy-related protein homolog (Homo sapiens) (Q9UM11 whole entry): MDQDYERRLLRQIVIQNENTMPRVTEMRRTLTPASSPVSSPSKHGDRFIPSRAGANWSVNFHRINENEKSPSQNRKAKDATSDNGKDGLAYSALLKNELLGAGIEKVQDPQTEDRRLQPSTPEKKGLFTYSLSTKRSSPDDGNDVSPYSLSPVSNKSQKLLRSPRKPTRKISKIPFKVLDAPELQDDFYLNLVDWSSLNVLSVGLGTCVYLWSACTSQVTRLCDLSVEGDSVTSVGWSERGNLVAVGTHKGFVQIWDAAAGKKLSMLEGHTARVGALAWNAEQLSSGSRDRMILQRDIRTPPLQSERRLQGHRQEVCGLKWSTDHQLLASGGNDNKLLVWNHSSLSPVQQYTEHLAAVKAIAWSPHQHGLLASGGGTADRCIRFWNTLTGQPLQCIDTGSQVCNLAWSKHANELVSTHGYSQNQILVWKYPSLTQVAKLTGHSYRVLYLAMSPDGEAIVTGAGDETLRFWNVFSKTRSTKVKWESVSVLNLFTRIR
# [15] = test system: HepG2; assay: Induction of apoptosis in human HepG2 cells assessed as viable cells level at 100 uM incubated for 24 hrs by Annexin V-FITC/PI staining based flow cytometry (reference value: 89.38%); assay type: functional
# [16] = target: T1, Cell division cycle protein 20 homolog; assay: Inhibition of CDC20 in human HepG2 cells assessed as increase in Aurora A protein degradation at 30 uM measured after 1 to 12 hrs by Western blot analysis; assay type: cell-based; in short: as §5
# [17] = test system: MCF7; assay: Cytotoxicity in human MCF7 cells assessed as reduction in cell viability incubated for 48 hrs by MTT assay; assay type: functional, cell-based; conditions: MCF7, 48 h; in short: as §1
# [18] = test system: HepG2; assay: Induction of apoptosis in human HepG2 cells assessed as increase in cleaved caspase-3 level at 3 to 30 uM incubated for 48 hrs by Western blot analysis; assay type: functional, cell-based; in short: as §2
# [19] = target: T1, Cell division cycle protein 20 homolog; assay: Inhibition of CDC20 in human HepG2 cells assessed as increase in stability of cyclin B1 protein at 30 uM measured after 2 to 8 hrs by Western blot Analysis; assay type: cell-based; in short: as §5
# [20] = test system: Caov-3 cell line; assay: Cytotoxicity in human Caov3 cells assessed as reduction in cell viability incubated for 48 hrs by MTT assay; assay type: functional, cell-based; conditions: Caov-3, 48 h; in short: as §1
# [21] = target: T1, Cell division cycle protein 20 homolog; assay: Inhibition of CDC20 in human HepG2 cells assessed as increase in stability of Bim protein at 30 uM measured after 1 to 12 hrs by Western blot Analysis
# [22] = target: Fizzy-related protein homolog (Homo sapiens) (UniProt Q9UM11); assay: Inhibition of CDH1 in human HepG2 cells assessed as effect on Aurora A protein expression at 30 uM incubated for 48 hrs by Western blot Analysis; assay type: cell-based; in short: as §4
# [23] = target: T1, Cell division cycle protein 20 homolog; assay: Inhibition of CDC20 in human HepG2 cells assessed as increase in Bim protein levels at 30 uM incubated for 48 hrs by Western blot Analysis; assay type: cell-based; in short: as §4
# [24] = test system: HepG2; assay: Inhibition of mitotic exit in human HepG2 cells assessed as increase in nuclear phosphohistone H3 levels at 3 to 30 uM incubated for 48 hrs by Western blot analysis relative to control; assay type: functional, cell-based
# [25] = test system: OVCAR-3; assay: Cytotoxicity in human OVCAR3 cells assessed as reduction in cell viability incubated for 48 hrs by MTT assay; assay type: functional, cell-based; conditions: OVCAR-3, 48 h; in short: as §1
Compound,IC50 [1] [µM],IC50 [2] [µM],IC50 [4] [µM],IC50 [10] [µM],IC50 [17] [µM],IC50 [20] [µM],IC50 [25] [µM],also measured
Cc1ncc([N+](=O)[O-])n1CCOC(=O)NC(Nc1c(Cl)nc(N)nc1Cl)C(Cl)(Cl)Cl (configuration not stated),63.2,34.2,25.6,56.5,160,110,,Activity [3]: 9.31%; Kd [5]: 49 µM; Activity [6]: Active; Activity [7]: 1.08%; Activity [8]: 6.9%; Activity [9]: 25.27%; inhibition [11]: Active; inhibition [12]: Active; Activity [13]: Dose-dependent effect; inhibition [14]: inactive; Activity [15]: 64.34%; inhibition [16]: Active; Activity [18]: Active; inhibition [19]: Active; inhibition [21]: inactive; inhibition [22]: inactive; inhibition [23]: Active; Activity [24]: Active
Cc1ncc([N+](=O)[O-])n1CCOC(=O)NC(n1cnc2c(N)nc(F)nc21)C(Cl)(Cl)Cl (configuration not stated),1.9,0.5,0.6,3.6,0.8,1.2,1.5,Kd [5]: 161 µM
Cn1c([N+](=O)[O-])cnc1COC(=O)NC(n1cnc2c(N)nc(F)nc21)C(Cl)(Cl)Cl (configuration not stated),0.2,2.7,3.8,0.5,1.5,0.3,0.6,
Cc1ncc([N+](=O)[O-])n1CCOC(=O)NC(n1cnc2c(Cl)ncnc21)C(Cl)(Cl)Cl (configuration not stated),> 300,> 300,> 300,> 300,> 300,> 300,> 300,
Cc1ncc([N+](=O)[O-])n1CCOC(=O)NC(n1cnc2c(NCc3ccccc3)ncnc21)C(Cl)(Cl)Cl (configuration not stated),71.8,> 300,33.2,148,96,> 300,243,
Cc1ncc([N+](=O)[O-])n1CCOC(=O)NC(Nc1ccncn1)C(Cl)(Cl)Cl (configuration not stated),> 300,5.3,> 300,> 300,> 300,> 300,> 300,
O=C(NC(Nc1ncnc2c1cnn2C(NC(=O)OCCc1ccccn1)C(Cl)(Cl)Cl)C(Cl)(Cl)Cl)OCCc1ccccn1 (configuration not stated),110,> 300,81.3,53.7,162,146,> 300,
Nc1ncnc2c1cnn2C(NC(=O)OCCN1CCOCC1)C(Cl)(Cl)Cl (configuration not stated),< 10,1.2,19.5,13.4,19.3,1,0.8,
CC(=O)Nc1nc2c(ncn2C(NC(=O)OCCn2c([N+](=O)[O-])cnc2C)C(Cl)(Cl)Cl)c(=O)[nH]1 (configuration not stated),> 300,> 300,> 300,> 300,> 300,> 300,> 300,
Cc1ncc([N+](=O)[O-])n1CCOC(=O)NC(n1cnc2c(N)nc(Cl)nc21)C(Cl)(Cl)Cl (configuration not stated),218,246,7.3,160,> 300,144,131,
Cc1ncc([N+](=O)[O-])n1CCOC(=O)NC(n1cnc2c(N)ncnc21)C(Cl)(Cl)Cl (configuration not stated),> 300,182,> 300,> 300,> 300,> 300,> 300,
Cc1c(Cl)nc(NC(NC(=O)OCCn2c([N+](=O)[O-])cnc2C)C(Cl)(Cl)Cl)nc1Cl (configuration not stated),27.1,11.9,13.6,184,114,31.2,25,
